Results on 34 compounds are retold here after ChEMBL document CHEMBL1275280, “Synthesis, structural elucidation and DNA-dependant protein kinase and antiplatelet studies of 2-amino-[5, 6, 7, 8-mono and 7, 8-di-substituted]-1,3-benzoxazines” (Eur J Med Chem, 2010).

Calls of active or inactive are those of the source. No cut-off for these calls is given here. Where only a bound is given, the exact number is not on record here.

System in one assay: not listed separately
The assay can be described thus: Inhibition of DNA-dependent protein kinase at 1.6 uM. The gist of the method:
(§1)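 Compound in DMSO was added in place of water, at final concentrations of 1.6–4.0. The reaction was stopped with termination buffer and captured on a biotin membrane. After washing, scintillation counts gave percent inhibition relative to the full-reaction positive control (n = 3).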
On to `Cc1c(OCc2ccccn2)ccc2c(=O)nc(N3CCOCC3)oc12`, for which the inhibition result was “Active”.

System in another assay: not listed separately
The assay can be described thus: Inhibition of DNA-dependent protein kinase at 4 uM. Summed up:
as §1
`Cc1c(OCCN2CCN(C)CC2)ccc2c(=O)nc(N3CCOCC3)oc12`: the inhibition result was “Active”. The same measure, in the same setting: the entry for `CN1CCN(CCOc2cccc3c(=O)nc(N4CCOCC4)oc23)CC1` is “Active”; for `CN1CCN(CCOc2ccc3oc(N4CCOCC4)nc(=O)c3c2)CC1` it is “inactive”; for `CN1CCN(CCOc2cccc3oc(N4CCOCC4)nc(=O)c23)CC1` it is “inactive”.

As to `Cc1c(OCc2cccnc2)ccc2c(=O)nc(N3CCOCC3)oc12`, the inhibition result is “Active”. On the same count and under the same terms, the entry for `CN1CCN(CCOc2ccc3c(=O)nc(N4CCOCC4)oc3c2)CC1` is “Active”.

System in a further assay: not listed separately
The assay can be described thus: Inhibition of DNA-dependent protein kinase at 2 uM. The gist of the method:
as §1
`Cc1c(OCc2ccncc2)ccc2c(=O)nc(N3CCOCC3)oc12`: the inhibition result was “Active”. On to `O=c1nc(N2CCOCC2)oc2c(-c3ccccc3)cccc12`, for which the inhibition entry was “Active”.

The subject of another assay is Platelet. Description: Inhibition of collagen-induced platelet aggregation in human venous blood by optical method based aggregometry. The format is functional, tissue-based.
As for `Cc1c(OCc2ccncc2)ccc2c(=O)nc(N3CCOCC3)oc12`, the IC50 (as a rule, the concentration at which inhibition is half-maximal) is 4 µM.

`O=c1nc(N2CCOCC2)oc2c(OCc3ccccc3)cccc12` gave a half-inhibitory concentration (IC50) of 53 µM. In turn, `O=c1nc(N2CCOCC2)oc2ccc(OCc3cccnc3)cc12` returned an IC50 of at least 90 µM. Compound `O=c1nc(N2CCOCC2)oc2cccc(OCCCl)c12` yielded an IC50 of at least 100 µM. Same read-out and setting: the figure for `O=c1nc(N2CCOCC2)oc2c(OCc3ccncc3)cccc12` is 70 µM; for `O=c1nc(N2CCOCC2)oc2c(OCc3cccnc3)cccc12` it is 22 µM; for `O=c1nc(N2CCOCC2)oc2ccc(OCCBr)cc12` it is 83 µM. Same read-out and setting: the figure for `Cc1c(O)ccc2c(=O)nc(C3CCNCC3)oc12` is at least 90 µM; for `O=c1nc(N2CCOCC2)oc2ccc(OCc3ccccc3)cc12` it is at least 100 µM. `Cc1c(OCc2ccccn2)ccc2c(=O)nc(N3CCOCC3)oc12` showed a concentration for half-maximal inhibition (IC50) of 34 µM.

For `Cc1c(O)ccc2c(=O)nc(N3CCSCC3)oc12`, the 50% inhibitory concentration (IC50) was at least 100 µM. On the same count and under the same terms, under `Cc1c(OCCN2CCN(C)CC2)ccc2c(=O)nc(N3CCCCC3)oc12` stands 36 µM; under `O=c1nc(N2CCOCC2)oc2c(OCCBr)cccc12`, 70 µM; under `CN1CCN(CCOc2cccc3c(=O)nc(N4CCOCC4)oc23)CC1`, 80 µM. Same read-out and setting: under `O=c1nc(N2CCOCC2)oc2cccc(OCc3cccnc3)c12` stands at least 100 µM; under `O=c1nc(N2CCOCC2)oc2cc(F)ccc12`, 80 µM; under `Cc1c(OCCBr)ccc2c(=O)nc(N3CCCCC3)oc12`, 61 µM. The same measure, in the same setting: under `O=c1nc(N2CCOCC2)oc2c(OCCCl)cccc12` stands 60 µM; under `Cc1c(OCCCl)ccc2c(=O)nc(N3CCOCC3)oc12`, 36 µM. The compound `CN1CCN(CCOc2ccc3oc(N4CCOCC4)nc(=O)c3c2)CC1` had a half-maximal inhibitory concentration (IC50) of at least 86 µM.

`CN1CCN(CCOc2cccc3oc(N4CCOCC4)nc(=O)c23)CC1` returned an IC50 of at least 100 µM.

Turning to `O=c1nc(N2CCOCC2)oc2cc(OCc3ccncc3)ccc12`, inhibition was half-maximal at 45 µM (IC50). As for `Cc1c(OCc2cccnc2)ccc2c(=O)nc(N3CCOCC3)oc12`, it took 2 µM to reach half-maximal inhibition (IC50).

As for `O=c1nc(N2CCOCC2)oc2cc(OCc3ccccn3)ccc12`, the 50% inhibitory concentration (IC50) was found to be 75 µM. Compared with the last compound, the IC50 is about 38-fold higher.

As to `CCOc1ccc2c(=O)nc(N3CCOCC3)oc2c1`, the IC50 stood at 85 µM. As to `O=c1nc(N2CCOCC2)oc2ccc(OCCCl)cc12`, it took 87 µM to reach half-maximal inhibition (IC50). The same measure, in the same setting: the figure for `O=c1nc(N2CCOCC2)oc2cc(OCc3cccnc3)ccc12` is 70 µM; for `CC(C)c1cccc2c(=O)nc(N3CCOCC3)oc12` it is 70 µM. Compound `Cc1c(OCCN2CCN(C)CC2)ccc2c(=O)nc(N3CCSCC3)oc12` returned an IC50 of 47 µM. Same read-out and setting: the figure for `O=c1nc(N2CCOCC2)oc2cccc(OCc3ccccc3)c12` is at least 100 µM; for `Cc1c(OCCBr)ccc2c(=O)nc(N3CCSCC3)oc12` it is 75 µM.
